Measurements as given in ChEMBL document CHEMBL4342524, “Discovery of M-808 as a Highly Potent, Covalent, Small-Molecule Inhibitor of the Menin-MLL Interaction with Strong In Vivo Antitumor Activity” (J Med Chem, 2020).
The source made the active and inactive calls. The calls are words filed in the database; no cut-off is given here.

How the values were obtained:
MOLM-13 = test: Growth inhibition of human MOLM13 cells after 7 days by WST-8 assay; assay type: functional, cell-based; settings: MOLM-13, 168 h
In short: (§1)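 Cells cultured in IMDM or RPMI 1640 with 10% FBS at 37 °C, 5% CO2. Growth read by WST-8 at 450 nm after at least 1 h with reagent. Signals normalized to untreated cells and IC50 fitted by nonlinear regression; mean and SD from three independent experiments.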

HL-60 = test: Growth inhibition of human HL60 cells after 7 days by WST-8 assay; assay type: functional, cell-based; settings: HL-60, 168 h; in short: as §1
Menin (Homo sapiens) [1] = target: T1, Menin (Homo sapiens) (UniProt O00255); test: Covalent binding affinity to human menin assessed as protein-compound complex formation at protein to compound ratio of 1:1.2 after 1 hr by LC-MS analysis relative to control
T1 sequence (whole entry): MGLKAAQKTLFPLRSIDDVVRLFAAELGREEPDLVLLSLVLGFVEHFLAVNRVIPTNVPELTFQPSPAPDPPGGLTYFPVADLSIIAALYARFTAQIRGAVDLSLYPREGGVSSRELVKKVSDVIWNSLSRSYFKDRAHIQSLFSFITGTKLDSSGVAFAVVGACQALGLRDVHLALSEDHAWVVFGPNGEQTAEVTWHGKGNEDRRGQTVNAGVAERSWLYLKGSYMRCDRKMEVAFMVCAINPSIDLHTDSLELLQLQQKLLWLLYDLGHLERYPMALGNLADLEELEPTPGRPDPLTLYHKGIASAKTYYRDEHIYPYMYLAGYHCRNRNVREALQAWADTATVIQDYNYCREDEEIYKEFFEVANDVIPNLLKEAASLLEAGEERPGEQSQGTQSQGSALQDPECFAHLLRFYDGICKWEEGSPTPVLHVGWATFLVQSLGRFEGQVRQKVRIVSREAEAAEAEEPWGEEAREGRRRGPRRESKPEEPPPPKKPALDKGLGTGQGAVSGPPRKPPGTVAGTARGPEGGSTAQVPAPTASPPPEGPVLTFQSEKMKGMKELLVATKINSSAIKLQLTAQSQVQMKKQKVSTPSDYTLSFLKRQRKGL
In short: (§2)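 Diluted to 1 mg/mL, then run on reverse-phase C4 LC with a 5–100% MeCN/0.2% formic acid gradient and Q-TOF MS. Intact masses obtained by maximum-entropy deconvolution.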

Menin (Homo sapiens) [2] = target: T1, Menin (Homo sapiens); test: Covalent binding affinity to human menin assessed as protein-compound complex formation at protein to compound ratio of 1:1.2 measured after overnight incubation by LC-MS analysis relative to control; in short: as §2
Mus musculus [3] = test: Downregulation of Hoxa9 expression in tumors of CB-17 SCID mouse xenografted with human MV4-11 cells at 10 mg/kg, iv administered as single dose and measured after 24 hrs by RT-qPCR analysis; assay type: functional, organism-based
In short: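 MV4;11 subcutaneous xenografts in female C.B-17 SCID mice; single IV dose of 10 mg/kg or vehicle. Tumors collected 24 h post-dose, 3 mice per group, snap-frozen and powdered. Total RNA converted to cDNA; HOXA9, MEIS1 and GAPDH measured by TaqMan real-time PCR; relative expression by comparative Ct.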

Mus musculus [4] = test: Downregulation of MEIS1 expression in tumors of CB-17 SCID mouse xenografted with human MV4-11 cells at 10 mg/kg, iv administered as single dose and measured after 24 hrs by RT-qPCR analysis relative to control; assay type: functional
In short: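 Female C.B-17 SCID mice bearing subcutaneous MV4;11 flank xenografts were given a single IV dose (vehicle control). Tumors were harvested at 24 h, 3 mice per time point, snap-frozen in liquid N2 and ground. Total RNA was reverse-transcribed, and HOXA9, MEIS1 and GAPDH were measured by TaqMan real-time PCR. Relative expression was calculated by the comparative Ct method.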

[5] = Toxicity in SCID mouse assessed as drug tolerability at 10 mg/kg, iv administered every other day for 1 week; assay type: organism-based; settings: in vivo, 168 h
[6] = Toxicity in SCID mouse assessed as reduction in body weight at 25 mg/kg, iv administered every other day for 1 week relative to control; assay type: organism-based; parameters: scale not given: the % may be the effect or the level left; settings: in vivo, 168 h
MV4-11 [7] = test: Growth inhibition of human MV4-11 cells after 7 days by WST-8 assay; assay type: functional, cell-based; settings: MV4-11, 168 h; in short: as §1
Menin [8] = target: T2, Menin (Homo sapiens, UniProt O00255); test: Inhibition of fluorescent labeled tracer binding to Menin (unknown origin) after 1 hr by fluorescence polarization competitive binding assay
T2 sequence (O00255 whole entry): T1 sequence (whole entry)
In short: (§3)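 Competitive FP assay: 4 nM menin and 2 nM fluorescein-labeled tracer (final concentrations) in PBS with 100 μg/mL bovine γ-globulin and 0.01% Triton X-100. Compounds added from DMSO at varying concentrations and incubated 1 h at room temperature. IC50 obtained by nonlinear sigmoidal fitting of the FP decrease against total compound concentration.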

[9] = Toxicity in SCID mouse assessed as drug tolerability at 25 mg/kg, iv administered every other day for 1 week; assay type: organism-based; settings: in vivo, 168 h
Mus musculus [10] = test: In vivo inhibition of Menin-MLL protein-protein interaction in CB-17 SCID mouse xenografted with human MV4-11 cells assessed as reduction in MEIS1 expression in tumor at 25 mg/kg, iv measured after 6 to 24 hrs by RT-qPCR analysis; assay type: functional, organism-based
In short: (§4)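 MV4;11 flank xenografts in female C.B-17 SCID mice given a single 25 mg/kg IV dose or vehicle. Tumors harvested at 6, 24 and 48 h, 3 mice per time point, and frozen in liquid N2. RNA extracted; HOXA9 and MEIS1, with GAPDH, quantified by TaqMan qRT-PCR using the comparative Ct method.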

Mus musculus [11] = test: In vivo inhibition of Menin-MLL protein-protein interaction in CB-17 SCID mouse xenografted with human MV4-11 cells assessed as reduction in HOXA9 expression in tumor at 25 mg/kg, iv measured after 6 to 24 hrs by RT-qPCR analysis; assay type: functional, organism-based; in short: as §4
MV4-11 [12] = test: Antitumor activity against human MV4-11 cells xenografted in CB-17 SCID mouse assessed as effect on tumor growth at 10 mg/kg, iv administered every other day for 1 week (11 doses); assay type: functional, organism-based
In short: (§5)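 Female C.B-17 SCID mice inoculated s.c. in the flank with 5 × 10^6 MV4;11 cells in 0.1 mL 1:1 PBS/Matrigel (final Matrigel 5 mg/mL). Dosed IV every other day, 3 times per week, 11 doses in total; vehicle-only control group. Tumor volume by calipers as (A × B²)/2, and body weight, measured 2–3 times weekly during treatment and at least weekly afterward. Toxicity signs monitored.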

MV4-11 [13] = test: Antitumor activity against human MV4-11 cells xenografted in CB-17 SCID mouse assessed as tumor growth inhibition at 25 mg/kg, iv administered every other day for 1 week (11 doses) and measured on day 35 post treatment relative to control; assay type: functional; settings: MV4-11, iv, read-out: TGI
MV4-11 [14] = test: Antitumor activity against human MV4-11 cells xenografted in CB-17 SCID mouse assessed as tumor volume at 25 mg/kg, iv administered every other day for 1 week (11 doses) and measured on day 35 post treatment (reference value: 92 mm3); assay type: functional
[15] = Toxicity in CB-17 SCID mouse xenografted with human MV4-11 cells assessed as effect on body weight at 10 to 25 mg/kg, iv administered every other day for 1 week (11 doses); assay type: organism-based; settings: in vivo, 168 h; in short: as §5
[16] = Toxicity in CB-17 SCID mouse xenografted with human MV4-11 cells assessed as effect on clinical signs at 10 to 25 mg/kg, iv administered every other day for 1 week (11 doses); assay type: organism-based; settings: in vivo, 168 h; in short: as §5
Menin [17] = target: T2, Menin; test: Inhibition of menin (unknown origin) by fluorescence polarization assay; in short: as §3

Row | IC50 (MOLM-13) [nM] | IC50 (HL-60) [nM] | Activity (Menin (Homo sapiens) [1]) [%] | Activity (Menin (Homo sapiens) [2]) [%] | IC50 (MV4-11 [7]) [nM] | Structure (SMILES) | other results
1 | 2 | 700 |  |  | 1.1 | COC(=O)N[C@H]1CCC[C@@H]1[C@](CN(C)C)(c1cccc(F)c1)C1CCN(CC2CN(c3ccc(S(=O)(=O)C4CN(C(=O)/C=C/CN(C)C)C4)cc3)C2)CC1 | 
2 | 20 | 3200 | 0 | 0 | 4 | COC(=O)N[C@H]1CCC[C@@H]1[C@](CN1CCC1)(c1cccc(F)c1)C1CCN(CC2CN(c3ccc(S(=O)(=O)C4CN(C(=O)/C=C/CN5CCC(F)(F)CC5)C4)cc3)C2)CC1 | 
3 | 157 | 600 |  |  | 40 | COC(=O)N[C@H]1CCC[C@@H]1[C@](CN1CCCCC1)(c1cccc(F)c1)C1CCN(CC2CN(c3ccc(S(=O)(=O)C4CN(C(=O)/C=C/CN(C)C)C4)cc3)C2)CC1 | 
4 | 15 | 2800 | 0 | 0 | 4 | COC(=O)N[C@H]1CCC[C@@H]1[C@](CN1CCC1)(c1cccc(F)c1)C1CCN(CC2CN(c3ccc(S(=O)(=O)C4CN(C(=O)/C=C/CN5CC(F)(F)C5)C4)cc3)C2)CC1 | 
5 | 11 | > 10000 | 100 | 100 | 2 | CCc1nccn1C[C@@](c1cccc(F)c1)(C1CCN(CC2CN(c3ccc(S(=O)(=O)C4CN(C(=O)/C=C/CN(C)C)C4)cc3)C2)CC1)[C@H]1CCC[C@@H]1NC(=O)OC | IC50 (Menin [8]): 1.7 nM
6 | 3 | 2100 | 75 | 100 |  | COC(=O)N[C@H]1CCC[C@@H]1[C@](CN1CCC1)(c1cccc(F)c1)C1CCN(CC2CN(c3ccc(S(=O)(=O)C4CN(C(=O)/C=C/CN5CCC5)C4)cc3)C2)CC1 | 
7 | 374 | 2600 | 50 | 75 | 23 | C=CC(=O)N1CC(S(=O)(=O)c2ccc(N3CC(CN4CCC([C@@](CN5CCC5)(c5cccc(F)c5)[C@H]5CCC[C@@H]5NC(=O)OC)CC4)C3)cc2)C1 | 
8 | 3 | 2000 | 20 | 75 | 1 | COC(=O)N[C@H]1CCC[C@@H]1[C@](CN1CCC1)(c1cccc(F)c1)C1CCN(CC2CN(c3ccc(S(=O)(=O)C4CN(C(=O)/C=C/CN5CC(F)C5)C4)cc3)C2)CC1 | 
9 | 19 | 1500 | 95 | 100 | 4 | COC(=O)N[C@H]1CCC[C@@H]1[C@](C#N)(c1cccc(F)c1)C1CCN(CC2CN(c3ccc(S(=O)(=O)C4CN(C(=O)/C=C/CN(C)C)C4)cc3)C2)CC1 | IC50 (Menin [17]): 3.3 nM
10 | 21 | 3600 | 20 | 100 | 3 | COC(=O)N[C@H]1CCC[C@@H]1[C@](CN1CCC1)(c1cccc(F)c1)C1CCN(CC2CN(c3ccc(S(=O)(=O)C4CN(C(=O)/C=C/CN5CCC(F)CC5)C4)cc3)C2)CC1 | 
11 | 14 | 4800 |  |  |  | COC(=O)N[C@H]1CCC[C@@H]1[C@](Cn1ccnn1)(c1cccc(F)c1)C1CCN(CC2CN(c3ccc(S(=O)(=O)C4CN(C(=O)/C=C/CN(C)C)C4)cc3)C2)CC1 | 
12 | 15 | 1400 |  |  | 5 | COC(=O)N[C@H]1CCC[C@@H]1[C@](CN1CCCC1)(c1cccc(F)c1)C1CCN(CC2CN(c3ccc(S(=O)(=O)C4CN(C(=O)/C=C/CN(C)C)C4)cc3)C2)CC1 | 

Row | Structure (SMILES) | IC50 (MOLM-13) [nM] | IC50 (HL-60) [nM] | Activity (Menin (Homo sapiens) [1]) [%] | Activity (Menin (Homo sapiens) [2]) [%] | IC50 (MV4-11 [7]) [nM] | other results
13 | COC(=O)N[C@H]1CCC[C@@H]1[C@](CN1CCC1)(c1cccc(F)c1)C1CCN(CC2CN(c3ccc(S(=O)(=O)C4CN(C(=O)/C=C/CN5CCCC5)C4)cc3)C2)CC1 | 9 | 2100 | 100 | 100 |  | Activity (Mus musculus [3]): Active; fold change (FC) (Mus musculus [4]): >2; Activity [5]: Non-Toxic; Activity [6]: > 10%
14 | COC(=O)N[C@H]1CCC[C@@H]1[C@](CN1CCC1)(c1cccc(F)c1)C1CCN(CC2CN(c3ccc(S(=O)(=O)C4CN(C(=O)/C=C/CN5CCCCC5)C4)cc3)C2)CC1 | 4 | 2800 | 75 | 100 | 1 | IC50 (Menin [8]): 2.6 nM; Activity (Mus musculus [3]): Active; fold change (FC) (Mus musculus [4]): >2; Activity [5]: Non-Toxic; Activity [9]: Non-Toxic; inhibition (Mus musculus [10]): Active; inhibition (Mus musculus [11]): Active; Activity (MV4-11 [12]): inactive; inhibition in vivo at 25 mg/kg (MV4-11 [13]): 97%; Activity (MV4-11 [14]): 59 mm3; Activity [15]: Non-Toxic; Activity [16]: Non-Toxic
15 | COC(=O)N[C@H]1CCC[C@@H]1[C@](CN1CCC1)(c1cccc(F)c1)C1CCN(CC2CN(c3ccc(S(=O)(=O)C4CN(C(=O)/C=C/CN(C)C)C4)cc3)C2)CC1 | 8 | 3000 | 75 | 100 |  | Activity (Mus musculus [3]): Active; fold change (FC) (Mus musculus [4]): >2; Activity [5]: Non-Toxic; Activity [6]: > 10%
